Screening results from PubChem.
CSC inhib: cancer stem cell viability inhibitors, primary screen, luminescence. cancer stem cell-like cells viability. inhibition, % at 7.5 µM. actives 1.1% (n = 300,000). AID 2717, 2010; in the data active = inhibition above about 75%; inconclusive = no clear call, values can overlap the other calls; tested in HMLE shEcad cells
MC4R antagonist: MC4R antagonists of cAMP signaling, primary screen, cell-based, TR-FRET, antagonist arm of biased-ligand search; Melanocortin receptor 4 (Homo sapiens), P32245; MC4R-expressing cells, MTII-stimulated cAMP, LANCE TR-FRET; inhibition, % at 6.5 µM; actives 0.48% (n = 360,000); AID 540295, 2011;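 active = inhibition above its plate's cutoff, the mean of tested wells on that plate plus 3 SD, cut at about 29% in these data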
Target sequence (P32245 whole entry, looked up): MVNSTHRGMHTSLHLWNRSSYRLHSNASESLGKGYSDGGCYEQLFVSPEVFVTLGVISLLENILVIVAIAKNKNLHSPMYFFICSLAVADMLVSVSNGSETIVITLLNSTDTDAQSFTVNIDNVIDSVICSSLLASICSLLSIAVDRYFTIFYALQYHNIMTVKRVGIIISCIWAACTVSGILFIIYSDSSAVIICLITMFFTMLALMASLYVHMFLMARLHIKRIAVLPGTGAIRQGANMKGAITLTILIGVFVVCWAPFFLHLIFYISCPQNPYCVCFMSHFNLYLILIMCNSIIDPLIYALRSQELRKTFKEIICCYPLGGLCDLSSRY
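system = U2OS cells with stable human MC4R expression | also added = Melanotan II challenge after compound preincubation | dosing = one concentration, 6.5 µM nominal | incubation = compound 30 min, challenge 1 h, detection 1 h | measured by = TR-FRET with Eu-cAMP and labeled anti-cAMP, 671 nm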
Beta apoptosis: inhibitors of cytokine-induced beta cell apoptosis, primary screen, luminescence; INS-1E cytokine-induced death, ATP luminescence, 48 h; percent of positive-control rescue, neutral wells zero; protection from apoptosis, % (concentration not given with the values); actives 0.8% (n = 300,000);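 active = Every replicate reaches about 75%, or at least half do and their mean reaches it too, limit read from the data; inconclusive = At least half of replicates reach the limit but their mean does not; inactive = Under half of replicates reach the limit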;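 also: higher means more ATP so stronger rescue from cytokine killing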
ANO1 activ: TMEM16A chloride channel activators or potentiators, primary screen, cell-based, HTS; HEK293 TMEM16A/YFP-H148Q/I152L, iodide quench fluorescence; active compounds read low; B-score at 10 µM; actives 0.3% (n = 340,000);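 active = fluorescence-ratio B-score plate-corrected deviation score at least 3 library SD below zero, with starting fluorescence score within 5 deviations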;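 also: channel opened by trigger with iodide after compound preincubation; score built on the fluorescence ratio of max minus min over baseline; more negative score means more quench and so TMEM16A activation or potentiation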
MC4R ag barr: MC4R agonists recruiting beta-arrestin, primary screen, cell-based, luminescence, agonist arm of biased-ligand search. AID 540308, 2011. U2OS MC4R beta-arrestin complementation; percent of melanotan II response, DMSO zero. Melanocortin receptor 4 (Homo sapiens), P32245. activation, % at 8.9 µM. actives 0.98% (n = 360,000);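 active = activation above a per-plate cutoff, the mean activation of sample wells on that plate plus 3 SD, cut at about 8% in these data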
TMEM16A inh: TMEM16A chloride channel inhibitors, primary screen, cell-based, HTS; Anoctamin-1 (Mus musculus), Q8BHY3; HEK293 TMEM16A/YFP iodide influx fluorescence, ionomycin; normalized B-score (activity score, 25-100; higher = stronger inhibition) at 10 µM; actives 1.2% (n = 310,000); AID 588511, 2011;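 active = ratio plate-corrected score three or more library SD toward inhibition, starting fluorescence score within five deviations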;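 also: score derived from kinetic fluorescence span divided by baseline fluorescence per well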
TMEM16A reconf: TMEM16A chloride channel inhibitors, confirmation, cell-based, re-confirmation. shares compounds with TMEM16A inh. HEK293 TMEM16A/YFP-H148Q, iodide quench fluorescence; ionomycin added to raise cell calcium. inhibition, % at 10 µM. actives 39% (n = 2,300). AID 652189, 2013;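 active = mean duplicate percent inhibition, scaled so buffer wells are 0 and the reference blocker 100, over three buffer SD above buffer mean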
TMEM16A Ca cntr: calcium mobilization in TMEM16A/YFP HEK293 cells, confirmation, counter-screen for TMEM16A inhibitor project | Fluo4 calcium mobilization | calcium response (% of ionomycin), % at 10 µM | shares compounds with TMEM16A inh | actives 2% (n = 2,300) | AID 652231, 2013;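 active = duplicate-averaged calcium signal over 20% of the ionomycin maximum, relative to buffer baseline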;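 also: each well's signal is peak minus trough fluorescence divided by its pre-addition baseline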
YFP-HEK293 quench: iodide YFP quench changes in parental YFP-HEK293, counter-screen for TMEM16A inhibitor project, cell-based | 2,300 tested, under 10 active | ionomycin | YFP ratio F(max-min)/F0 at 10 µM | AID 652233, 2013 | shares compounds with TMEM16A inh;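 active = yellow fluorescent protein signal ratio exceeding the buffer control mean by over 5 SD of those controls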;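 also: ratio is mean of duplicate wells from kinetic YFP trace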
ClC-1 rat inh: ClC-1 chloride channel inhibition, selectivity assay for TMEM16A inhibitor project, cell-based, voltage-dependent ClC-1; shares compounds with TMEM16A inh; 2,300 tested, under 10 active; CHO ClC-1-YFP, iodide influx fluorescence quench; iodide control reads 0, buffer control 100; ratio percent, % at 10 µM;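 active = duplicate-mean ratio percent above the mean of iodide-only control wells, which defines zero, plus 5 of their SD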;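 also: higher percent means stronger block of ClC-1 iodide influx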
Numbers stand for hits; i = inactive; ? = inconclusive; nt = no result shown. In the library only some 3.8% were active in any assay of this set; here they are far more common.

SMILES | CSC inhib | MC4R antagonist | Beta apoptosis | ANO1 activ | MC4R ag barr | TMEM16A inh | TMEM16A reconf | TMEM16A Ca cntr | YFP-HEK293 quench | ClC-1 rat inh
c1ccc(CN2CC[C@@H](Nc3nccn4ccnc34)C2)cc1 | nt | i | nt | nt | i | nt | nt | nt | nt | nt
COc1ccc(N/N=C(/C#N)S(=O)(=O)c2nsc(C)c2C#N)cc1 | i | i | i | i | i | i | nt | nt | nt | nt
Cc1cccc2nc(-c3cccnc3)c(Nc3ccccc3)n12 | i | i | i | i | i | 100 | 35% | i | i | i
CCS(=O)(=O)c1ccc(O)c(NC(=O)c2cc(OC)c(OC)c(OC)c2)c1 | i | i | i | i | i | i | i | i | i | i
O=[N+]([O-])c1ccccc1OCCCOc1cccc2cccnc12 | i | i | i | i | i | i | nt | nt | nt | nt
CSCC[C@H](NC(=O)OC(C)(C)C)c1nnc(SCc2ccc(F)cc2)o1 | i | i | i | i | i | 100 | i | i | i | i
CCOc1ccc(CCNC(=O)CCS(=O)(=O)c2ccc(C)cc2)cc1OCC | i | i | i | i | i | i | nt | nt | nt | nt
CC(C)COc1ccc(C2NC(=O)NC2=O)cc1 (centres undefined) | nt | i | i | i | i | 100 | i | i | i | i
Cc1noc(C)c1COc1cccc(C(=O)OCCOc2ccc(F)cc2)c1 | i | i | i | i | i | 100 | i | i | i | i
N=c1n(Cc2ccc(Cl)cc2)c2ccccc2n1CC(O)COc1ccccc1 (centres undefined) | i | i | i | i | 12 | 25 | 28% | i | i | i
c1ccc(-c2csc(=Nc3cccnc3)n2CC2CCCO2)cc1 (centres undefined) | i | i | i | i | i | i | nt | nt | nt | nt
CC1(C(=O)NS(=O)(=O)C2CC2)CCCN(C(=O)c2cccs2)C1 (centres undefined) | nt | i | nt | nt | i | nt | nt | nt | nt | nt
Cc1cccc(CC(Cc2nc3ccccc3[nH]2)c2nc3ccccc3[nH]2)c1 (centres undefined) | i | i | i | i | i | 100 | 39.0% | i | i | i
CCCSc1nsc(NC(=O)Nc2ccc(F)cc2F)n1 | 95 | i | 106 | i | i | 100 | 66% | i | i | i
N#C/C(=N\Nc1c(Cl)cccc1Cl)C(=O)NN | i | i | i | i | i | 25 | i | i | i | i
COc1cccc(-c2nc(NC3CCCC3)c3ccccc3n2)c1O | i | i | i | i | i | i | nt | nt | nt | nt
O=[N+]([O-])c1ccc(-c2nc(-c3cccs3)c(-c3cccs3)[nH]2)cc1 | i | i | i | i | i | i | 20% | i | i | i
Cc1cc(N/N=C/c2ccc([N+](=O)[O-])o2)nc2ccccc12 | i | i | i | i | i | i | nt | nt | nt | nt
Nc1c(C(=O)c2ccccc2)sc2nsc(SCCN3CCCC3)c12 | 89.4 | i | i | i | i | i | i | i | i | i
CC(C)(C)C(=O)Nc1cc(S(=O)(=O)Nc2ccc(Cl)cc2)ccc1Cl | nt | i | i | i | i | 25 | 36% | i | i | i
O=C(c1ccc(N2CCN(C(=O)c3ccccc3Br)CC2)cc1)c1cccc(F)c1 | i | i | i | i | i | 100 | 17% | i | i | i
C[C@@H]1CN([C@@H](C)CO)C(=O)c2cccc(NC(=O)c3nc4ccccc4s3)c2O[C@@H]1CN(C)CC1CC1 | nt | i | i | i | i | nt | nt | nt | nt | nt
CN1CCN(/N=C/c2ccc(N(C)c3ccccc3)cc2)CC1 | i | i | i | i | i | i | nt | nt | nt | nt
CC(=O)Nc1cc(-c2ccc(CO)cc2)cn2c(-c3ccc(F)cc3)cnc12 | nt | i | nt | nt | i | nt | nt | nt | nt | nt
O=C(c1cc2c(ccc3ccccc32)oc1=O)N1CCCC1 | i | i | i | i | i | 100 | i | i | i | i
SMILES | CSC inhib | MC4R antagonist | Beta apoptosis | ANO1 activ | MC4R ag barr | TMEM16A inh | TMEM16A reconf | TMEM16A Ca cntr | YFP-HEK293 quench | ClC-1 rat inh
CCc1cccc(NS(=O)(=O)c2csc(C(N)=O)c2)c1 | i | i | i | i | i | i | nt | nt | nt | nt
N#Cc1c(-c2ccccc2)nc(SCc2ccc(Cl)cc2)[nH]c1=O | 104 | i | i | i | i | 100 | i | i | i | i
CCC1(C)Cc2c(sc3[nH]c(=O)[nH]c(=O)c23)CS1 (centres undefined) | i | i | i | i | i | 100 | i | i | i | i
CC(C)CNC(=S)N1CCC(c2nc(-c3ccc(F)cc3)no2)CC1 | i | i | i | i | i | 100 | i | i | i | i
N#CC1=C(N)Oc2cc(N)ccc2C1c1ccccc1Cl (centres undefined) | i | i | i | i | i | i | nt | nt | nt | nt
COc1cc2c(cc1NC(=O)CSc1ccccc1)oc1ccccc12 | i | i | i | i | i | i | nt | nt | nt | nt
O=S(=O)(NCC(c1cccs1)N1CCc2ccccc2C1)c1ccccc1 (centres undefined) | i | i | nt | i | i | i | 35.0% | i | i | i
COc1cc(C(=O)NCCOc2ccc(Cl)cc2)ccc1OCc1c(C)noc1C | nt | i | nt | i | i | nt | nt | nt | nt | nt
Cc1ccccc1NC(=O)COC(=O)c1ccc(S(=O)(=O)N2CCCC2)cc1 | nt | i | i | i | i | nt | nt | nt | nt | nt
O=C(O)C1c2ccccc2Cc2ccccc21 | nt | i | nt | nt | i | nt | nt | nt | nt | nt
